Experimental findings from ChEMBL document CHEMBL3045116, “Synthesis and biological evaluation of 2-(5-substituted-1-((diethylamino)methyl)-2-oxoindolin-3-ylidene)-N-substituted-hydrazinecarbothioamides” (Med Chem Res, 2013) are described below.

Series [1] in a line: Inhibition of beta lactamase assessed as time for decolorization of iodine (reference value: 79.5 secs).
A short description of series [2]: Inhibition of beta lactamase assessed as increase in time taken for iodine decolorization relative to control. More on the design: concentration or dose not given beside the values. The conditions noted are these: concentration not given here.
A short description of series [3]: Cytotoxicity against Chlorocebus aethiops (African green monkey) Vero cells assessed as change in cellular morphology. Particulars: chlorocebus sabaeus. The class given is cell-based.
The test system of the next series is Influenza A virus H3N2. Put plainly: Antiviral activity against Influenza A virus H3N2 infected MDCK cells assessed as reduction of virus-induced cytopathic effect after 3 days by colorimetric formazan-based MTS assay. The class given is functional, organism-based. Particulars: 72 h. In outline: (§1)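 Confluent cell monolayers were infected with 100 CCID50 of virus, and serial dilutions of compound were added at the time of infection.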

For series [4], the system named is Mammalian orthoreovirus 1. The series can be described thus: Antiviral activity against Mammalian orthoreovirus 1 infected African green monkey Vero cells assessed as reduction of virus-induced cytopathic effect after 3 days by colorimetric formazan-based MTS assay. In kind it is functional, organism-based. Particulars: Mammalian orthoreovirus 1, Vero, 72 h. In outline:
(§2)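 Cells grown to confluency in 96-well plates ([…], Vero for lines 9–10) were infected with 100 CCID50 of virus, and serial compound dilutions were added at infection. Plates were incubated at 37 °C for 3 days, until complete CPE appeared in untreated virus controls.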

A further series concerns Human respirovirus 3. The series can be described thus: Antiviral activity against Human parainfluenza virus 3 infected African green monkey Vero cells assessed as reduction of virus-induced cytopathic effect after 3 days by colorimetric formazan-based MTS assay. The class given is functional, organism-based. The conditions noted are these: Human respirovirus 3, Vero, 72 h. The method, boiled down: as §2
Background: Cytopathic effects are the visible damage that an infection or toxin causes in cultured cells.

The test system of series [5] is Vesicular stomatitis virus. The series can be described thus: Antiviral activity against Vesicular stomatitis virus infected human HeLa cells assessed as reduction of virus-induced cytopathic effect after 3 days by colorimetric formazan-based MTS assay. In kind it is functional, organism-based. Particulars: 72 h. In outline:
as §1

Series [6] is described as follows: Cytotoxicity against Homo sapiens (human) HeLa cells assessed as change in cellular morphology. Particulars: HeLa cells. In kind it is cell-based. In outline: (§3)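 Uninfected cells were exposed to compound in parallel with the antiviral cultures. The read-out is the minimum cytotoxic concentration that causes a microscopically detectable alteration of normal cell morphology.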

The subject of series [7] is Coxsackievirus B4. Put plainly: Antiviral activity against Human coxsackievirus B4 infected human HeLa cells assessed as reduction of virus-induced cytopathic effect after 3 days by colorimetric formazan-based MTS assay. The conditions noted are these: Enterovirus B, 72 h. The class given is functional, organism-based. The method, boiled down: as §1
For series [8], the system named is Coxsackievirus B4. The series can be described thus: Antiviral activity against Human coxsackievirus B4 infected African green monkey Vero cells assessed as reduction of virus-induced cytopathic effect after 3 days by colorimetric formazan-based MTS assay. In kind it is functional, organism-based. Particulars: Enterovirus B, 72 h. The method, boiled down:
as §1

The next series relates to Influenza A virus. The series can be described thus: Antiviral activity against Unidentified Influenza A virus (H1N1) infected MDCK cells assessed as reduction of virus-induced cytopathic effect after 3 days by colorimetric formazan-based MTS assay. The conditions noted are these: 72 h. In kind it is functional, organism-based. The method, boiled down: as §1
Series [9] is described as follows: (§4) Cytotoxicity against MDCK cells assessed as change in cellular morphology. The class given is cell-based, Canis lupus familiaris. The conditions noted are these: dog, MDCK cells. In outline:
as §3

A further series relates to Influenza B virus. Put plainly: Antiviral activity against Influenza B virus infected in MDCK cells assessed as reduction of virus-induced cytopathic effect after 3 days by colorimetric formazan-based MTS assay. The class given is functional, organism-based. Particulars: 72 h. The method, boiled down:
as §1

Series [10] deals with Respiratory syncytial virus. The series can be described thus: Antiviral activity against Respiratory syncytial virus infected human HeLa cells assessed as reduction of virus-induced cytopathic effect after 3 days by colorimetric formazan-based MTS assay. The class given is functional, organism-based. The conditions noted are these: 72 h. The method, boiled down:
as §1

A further series has as its system Respirovirus muris. The series can be described thus: Antiviral activity against Sendai virus infected African green monkey Vero cells assessed as reduction of virus-induced cytopathic effect after 3 days by colorimetric formazan-based MTS assay. In kind it is functional, organism-based. The conditions noted are these: 72 h.
For series [11], the system named is Vesicular stomatitis virus. Put plainly: Antiviral activity against Vesicular stomatitis virus infected human HEL cells assessed as reduction of virus-induced cytopathic effect after 3 days by colorimetric formazan-based MTS assay. The conditions noted are these: 72 h. In kind it is functional, organism-based. In outline: as §1
The subject of a further series is Vaccinia virus. Put plainly: Antiviral activity against Vaccinia virus infected human HEL cells assessed as reduction of virus-induced cytopathic effect after 3 days by colorimetric formazan-based MTS assay. In kind it is functional, organism-based. Particulars: Orthopoxvirus vaccinia, 72 h. In outline: as §1
A short description of series [12]: Cytotoxicity against Felis catus (cat) CRFK cells assessed as change in cellular morphology. The class given is cell-based. Particulars: CRFK cells. The method, boiled down: as §3
The nature of series [13]: Cytotoxicity against Homo sapiens (human) HEL cells assessed as change in cellular morphology. The class given is cell-based.
The test system of series [14] is Feline infectious peritonitis virus. Put plainly: Antiviral activity against Feline Infectious peritonitis virus infected cat CRFK cells assessed as reduction of virus-induced cytopathic effect after 3 days by colorimetric formazan-based MTS assay. In kind it is functional, organism-based. The conditions noted are these: Alphacoronavirus 1, CRFK, 72 h. In outline:
as §1

The test system of another series is Felid alphaherpesvirus 1. The series can be described thus: Antiviral activity against Felid herpesvirus 1 infected cat CRFK cells assessed as reduction of virus-induced cytopathic effect after 3 days by colorimetric formazan-based MTS assay. The class given is functional, organism-based. Particulars: Felid alphaherpesvirus 1, CRFK, 72 h. The method, boiled down:
as §2

The test system of a further series is Human alphaherpesvirus 1. The series can be described thus: Antiviral activity against acyclovir-resistant thymidine kinase negative Human herpesvirus 1 strain KOS infected human HEL cells assessed as reduction of virus-induced cytopathic effect after 3 days by colorimetric formazan-based MTS assay. In kind it is functional, organism-based. Particulars: Human alphaherpesvirus 1, KOS, 72 h. The method, boiled down: as §1

The subject of a further series is Human alphaherpesvirus 2. Put plainly: Antiviral activity against Human herpesvirus 2 strain G infected human HEL cells assessed as reduction of virus-induced cytopathic effect after 3 days by colorimetric formazan-based MTS assay. The class given is functional, organism-based. The conditions noted are these: Human alphaherpesvirus 2, strain G, 72 h. The method, boiled down:
as §1

For another series, the system named is MDCK. The description is as §4. The class given is cell-based, Canis lupus familiaris. The conditions noted are these: dog, mdck. The method, boiled down: as §3
The next series relates to Klebsiella pneumoniae. Put plainly: Antibacterial activity against Klebsiella pneumoniae assessed as growth inhibition at 50 ug/ml by cup-plate method (reference value: 8 to 10 mm). In kind it is functional. The conditions noted are these: read-out: DIZ.
The test system of the next series is Proteus vulgaris. Put plainly: Antibacterial activity against Proteus vulgaris assessed as growth inhibition at 50 ug/ml by cup-plate method (reference value: 8 to 10 mm). In kind it is functional. Particulars: read-out: DIZ.
In another series the test system is Bacillus subtilis. Put plainly: Antibacterial activity against Bacillus subtilis assessed as growth inhibition at 50 ug/ml by cup-plate method (reference value: 8 to 10 mm). The class given is functional. Particulars: read-out: DIZ.
The next series concerns Salmonella typhi. The series can be described thus: Antibacterial activity against Salmonella enterica subsp. enterica serovar Typhi assessed as growth inhibition at 50 ug/ml by cup-plate method (reference value: 8 to 10 mm). The class given is functional. Particulars: read-out: DIZ.
Another series has as its system Staphylococcus aureus. Put plainly: Antibacterial activity against Staphylococcus aureus assessed as growth inhibition at 50 ug/ml by cup-plate method (reference value: 8 to 10 mm). Particulars: read-out: DIZ. The class given is functional.
The test system of the next series is Escherichia coli. The series can be described thus: Antibacterial activity against Escherichia coli assessed as growth inhibition at 50 ug/ml by cup-plate method (reference value: 8 to 10 mm). Particulars: read-out: DIZ. In kind it is functional.

Some results are limits rather than exact numbers.

What is called inhibition is the percentage by which the read-out fell short of the control. As usually defined, the EC50 is the midpoint of the concentration-response curve. Broadly, the CC50 is the concentration at which the toxic effect on the cells reaches its halfway point.

With `O=C(O)[C@H]1/C(=C/CO)O[C@@H]2CC(=O)N21`, the TIME in series [1] worked out at 0.0668 h. Moreover, in [2], the inhibition came to 67%.

As to `NC(=O)c1ncn([C@@H]2O[C@H](CO)[C@@H](O)[C@H]2O)n1` [RIBAVIRIN], the MCC in series [3] was > 250 µM; in series [6] it was > 250 µM; in [9], ≥ 100 µM. For the same molecule, the EC50 is 6.8 µM with Influenza A virus H3N2; > 250 µM in [4]; 50 µM in the series with Human respirovirus 3; 12.1 µM in series [5]; 28.5 µM in the series with Coxsackievirus B4 [7]; > 250 µM in the series with Coxsackievirus B4 [8]. In addition, the EC50 was 11.5 µM in the series on Influenza A virus, 8.4 µM in the series on Influenza B virus, 4.6 µM in series [10] and > 250 µM with Respirovirus muris. In addition, the CC50 in [6] was > 250 µM.

In the case of `Nc1nc2c(ncn2COC(CO)CO)c(=O)[nH]1` [GANCICLOVIR], the EC50 in [11] is > 100 µM; in the series on Vaccinia virus, > 100 µM; in series [14], > 100 µM; in the series with Felid alphaherpesvirus 1 it was 7.3 µM; in the series with Human alphaherpesvirus 1 it was ≥ 20 µM; in the series with Human alphaherpesvirus 2 it was 0.07 µM. For the same molecule, the CC50 in series [12] was > 100 µM. Also, in series [13], the MCC was > 100 µM.

For the molecule `Nc1nc2c(ncn2COCCO)c(=O)[nH]1` [ACYCLOVIR], the results for the EC50 (in [11]; with Vaccinia virus; in the series on Human alphaherpesvirus 2) were > 250 µM, > 250 µM and 0.7 µM, respectively. Besides, the MCC in series [13] is > 250 µM.

As to `NC12CC3CC(CC(C3)C1)C2` [AMANTADINE], the EC50 in the series with Influenza A virus H3N2 was 1.5 µM; in the series with Influenza A virus it was 65.5 µM; in the series with Influenza B virus, > 500 µM. The MCC in [9] was > 500 µM. Also, the CC50 in the series on MDCK was > 500 µM.

In the case of `CC1COc2c(N3CCN(C)CC3)c(F)cc3c(=O)c(C(=O)O)cn1c23` (stereo not drawn) [OFLOXACIN], the zone of inhibition at 50 µg/mL with Klebsiella pneumoniae, in the series with Proteus vulgaris, with Bacillus subtilis, with Salmonella typhi, with Staphylococcus aureus and with Escherichia coli was 31 mm throughout.

`O=c1[nH]c(=O)n([C@H]2C[C@H](O)[C@@H](CO)O2)cc1/C=C/Br` [BRIVUDINE]: the EC50 in series [11] is > 250 µM; with Vaccinia virus, 29 µM; in the series with Human alphaherpesvirus 1, > 250 µM. For the same molecule, the MCC in series [13] was > 250 µM.
